Assay [1] in a line: Induction of H2S generation assessed as half life at 150 uM incubated at 22 degC and pH 7.4 by fluorescence spectrophotometry. The format is functional. In short, it runs like this:
(§1)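 Donor at 150 µM final, mixed with 200 µM sulfonyl-azide fluorescent probe in buffer/acetonitrile (1:9) at set pH. Cuvette held in a water bath at 22 °C or 37 °C, with fluorescence read three times at intervals. H2S was quantified from a Na2S standard curve (0–200 µM, probe 200 µM).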

For assay [2], the system named is A549. Briefly: Cytotoxicity in human A549 cells assessed as growth inhibition incubated for 24 hrs by MTT assay. In kind it is functional, cell-based. The settings on record: A549, 24 h. In short, it runs like this:
(§2)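 Cells were grown in RPMI 1640 with 10% FBS at 37 °C and 10% CO2, seeded at 6×10^3 cells/well. Exposure was 24 h, with viability by MTT, in triplicate cultures. IC50 was reported as mean ± SD.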
On the technique in general: Formazan colour is commonly taken as a measure of viable cells.

The nature of assay [3]: Induction of H2S generation assessed as Cmax at 150 uM incubated at 37 degC and pH 1.2 by fluorescence spectrophotometry. In kind it is functional. In short, it runs like this: as §1
Assay [4] has as its system WI-38. In words: Cytotoxicity in human W138 cells assessed as growth inhibition incubated for 24 hrs by MTT assay. In kind it is cell-based. The settings on record: WI-38, 24 h. In short, it runs like this: as §2
Assay [5] can be described thus: Induction of H2S generation assessed as half life at 150 uM incubated at 22 degC and pH 1.2 by fluorescence spectrophotometry. In kind it is functional. In short, it runs like this:
as §1

Assay [6] in a line: Induction of H2S generation assessed as half life at 150 uM incubated at 37 degC and pH 1.2 by fluorescence spectrophotometry. The format is functional. In short, it runs like this: as §1
Assay [7] in a line: Induction of H2S generation assessed as Cmax at 150 uM incubated at 22 degC and pH 5 by fluorescence spectrophotometry. In kind it is functional. In short, it runs like this:
as §1

Assay [8] in a line: Induction of H2S generation assessed as Cmax at 150 uM incubated at 22 degC and pH 1.2 by fluorescence spectrophotometry. The format is functional. In short, it runs like this:
as §1

Assay [9] is described as follows: Induction of H2S generation assessed as Cmax at 150 uM incubated at 37 degC and pH 5 by fluorescence spectrophotometry. The format is functional. In short, it runs like this: as §1
Assay [10] is described as follows: Induction of H2S generation assessed as Cmax Induction of H2S generation assessed as Cmax at 150 uM incubated at 37 degC and pH 7.4 by fluorescence spectrophotometry. The format is functional. In short, it runs like this: as §1
The subject of assay [11] is HT-29. In words: Cytotoxicity in human HT-29 cells assessed as growth inhibition incubated for 24 hrs by MTT assay. The format is functional, cell-based. The settings on record: HT-29, 24 h. In short, it runs like this: as §2
Assay [12] can be described thus: Induction of H2S generation assessed as half life at 150 uM incubated at 37 degC and pH 7.4 by fluorescence spectrophotometry. The format is functional. In short, it runs like this: as §1
Assay [13] in a line: Induction of H2S generation assessed as Cmax at 150 uM incubated at 22 degC and pH 7.4 by fluorescence spectrophotometry. The format is functional. In short, it runs like this: as §1
Assay [14] can be described thus: Induction of H2S generation assessed as half life at 150 uM incubated at 37 degC and pH 8 by fluorescence spectrophotometry. The format is functional. In short, it runs like this: as §1
Assay [15] relates to HeLa. Briefly: Cytotoxicity in human HeLa cells assessed as growth inhibition incubated for 24 hrs by MTT assay. The format is functional, cell-based. In short, it runs like this: as §2
Assay [16] has as its system HepG2. In words: Cytotoxicity in human HePG2 cells assessed as growth inhibition incubated for 24 hrs by MTT assay. In kind it is functional, cell-based. The settings on record: HepG2, 24 h. In short, it runs like this:
as §2

Assay [17] in a line: Induction of H2S generation assessed as Cmax Induction of H2S generation assessed as Cmax at 150 uM incubated at 37 degC and pH 8 by fluorescence spectrophotometry. The format is functional. In short, it runs like this: as §1
A short description of assay [18]: Induction of H2S generation assessed as half life at 150 uM incubated at 22 degC and pH 5 by fluorescence spectrophotometry. The format is functional. In short, it runs like this:
as §1

Assay [19] in a line: Induction of H2S generation assessed as Cmax at 150 uM incubated at 22 degC and pH 8 by fluorescence spectrophotometry. In kind it is functional. In short, it runs like this: as §1
A short description of assay [20]: Induction of H2S generation assessed as half life at 150 uM incubated at 37 degC and pH 5 by fluorescence spectrophotometry. In kind it is functional. In short, it runs like this: as §1
The subject of assay [21] is MCF7. Briefly: Cytotoxicity in human MCF-7 cells assessed as growth inhibition incubated for 24 hrs by MTT assay. The format is functional, cell-based. The settings on record: MCF7, 24 h. In short, it runs like this: as §2
Assay [22] in a line: Induction of H2S generation assessed as half life at 150 uM incubated at 22 degC and pH 8 by fluorescence spectrophotometry. The format is functional. In short, it runs like this: as §1

Turning to `S=P1(c2ccccc2)OCCO1`, the T1/2 was 26.6 min in assay [1]; 25.4 min in [5]; 25.8 min in assay [6]; 25.9 min in [12]; 25 min in assay [14]; 25.1 min in assay [18]. The figures for the T1/2 in assay [20] and in [22] were 27.9 min and 26.5 min, respectively. Besides, the IC50 – broadly, the concentration at which inhibition is half-maximal – turned out to be 679 µM in [2]; 381 µM in assay [4]; 882 µM in assay [11]; 679 µM in [15]; 804 µM in [16]; 748 µM in [21]. The Cmax in [3] was determined as 35.7 µM; in assay [7], 27.9 µM; in assay [8] it was 28.4 µM; in [9], 35.7 µM; in [10] it was 29.1 µM; in assay [13] it was 27.7 µM. Further, the Cmax in assay [17] came to 35.7 µM; in assay [19], 27.5 µM.
Regarding `CC(C)C[C@H](NP(O)(=S)c1ccccc1)C(=O)O` (stereo not given in full), the T1/2 worked out at 3.72 min in [1]; 2.65 min in assay [5]; 2.04 min in assay [6]; 2.83 min in assay [12]; 3.59 min in [14]; 3.25 min in assay [18]. Moreover, the T1/2 in assay [20] is 2.75 min; in assay [22], 4.44 min. Besides, the IC50 was found to be 273 µM in assay [2]; 438 µM in assay [4]; 756 µM in assay [11]; 835 µM in [15]; 415 µM in assay [16]; 643 µM in assay [21]. The Cmax came to 119 µM in assay [3]; 112 µM in assay [7]; 113 µM in assay [8]; 118 µM in [9]; 118 µM in assay [10]; 112 µM in assay [13]. For the same compound, the Cmax stood at 116 µM in assay [17] and 111 µM in assay [19].
As to `CC[C@H](C)[C@H](NP(O)(=S)c1ccccc1)C(=O)O` (stereo not given in full), the T1/2 in [1] was 3.65 min; in assay [5], 2.04 min; in assay [6] it was 1.53 min; in assay [12], 2.91 min; in assay [14], 4.17 min; in assay [18], 2.87 min. Further, the T1/2 worked out at 2.72 min in assay [20] and 4.04 min in assay [22]. The IC50 in assay [2] was 236 µM; in [4], 658 µM; in [11], 782 µM; in assay [15] it was 972 µM; in assay [16], 604 µM; in [21], 601 µM. The Cmax in assay [3] worked out at 123 µM; in [7], 117 µM; in assay [8], 119 µM; in assay [9], 123 µM; in assay [10], 123 µM; in [13], 117 µM. The Cmax in assay [17] came out at 122 µM; in assay [19] it was 117 µM.
Consider `S=P1(c2ccccc2)NCCCN1`, for which the T1/2 stood at 27.5 min in assay [1]; 29.2 min in assay [5]; 27.8 min in assay [6]; 27.1 min in assay [12]; 28.4 min in assay [14]; 29.8 min in [18]. Besides, the values for the T1/2 in [20] and in assay [22] were 29.6 min and 29 min, respectively. The IC50 came out at 876 µM in [2]; 381 µM in [4]; 600 µM in assay [11]; 793 µM in [15]; 801 µM in [16]; 850 µM in assay [21]. For the same compound, the Cmax is 35.7 µM in assay [3]; 27.2 µM in assay [7]; 27 µM in assay [8]; 35.5 µM in assay [9]; 27.2 µM in [13]; 35.7 µM in [17]. Moreover, the Cmax in assay [19] came out at 27.1 µM.
Regarding `S=P1(c2ccccc2)NCCN1`, the T1/2 in assay [1] turned out to be 30.9 min; in [5] it was 32.5 min; in assay [6], 31.2 min; in [12], 31.1 min; in assay [14] it was 31.6 min; in assay [18] it was 31.1 min. Further, the T1/2 in [20] is 32.9 min; in assay [22] it was 30 min. Besides, the IC50 in [2] came to 641 µM; in assay [4], 958 µM; in assay [11] it was 780 µM; in assay [15], 968 µM; in assay [16] it was 657 µM; in [21] it was 713 µM. The Cmax is 35.7 µM in assay [3]; 28.4 µM in assay [7]; 28.5 µM in [8]; 35.4 µM in assay [9]; 29.9 µM in assay [10]; 28.4 µM in assay [13]. For the same compound, the results for the Cmax in assay [17] and in assay [19] were 34.8 µM and 28.3 µM, respectively.
`C[C@H](NP(O)(=S)c1ccccc1)C(=O)O` (stereo not given in full): the T1/2 in [1] turned out to be 3.72 min; in assay [5] it was 2.36 min; in [6], 1.67 min; in [12], 2.75 min; in assay [14], 3.4 min; in [18] it was 3.32 min. The figures for the T1/2 in assay [20] and in [22] were 2.23 min and 4.33 min, respectively. The IC50 in assay [2] was 346 µM; in assay [4] it was 351 µM; in assay [11], 689 µM; in assay [15], 888 µM; in [16], 858 µM; in [21], 832 µM. Further, the Cmax in assay [3] was 110 µM; in assay [7] it was 103 µM; in assay [8] it was 104 µM; in assay [9] it was 106 µM; in assay [10] it was 108 µM; in [13] it was 102 µM. In addition, the Cmax in assay [17] turned out to be 106 µM; in [19], 103 µM.
As for `O=C(O)[C@@H]1CCCN1P(O)(=S)c1ccccc1` (stereo not given in full), the T1/2 in assay [1] is 9.27 min; in assay [5] it was 10.9 min; in [6], 10.4 min; in [12], 9.92 min; in assay [14], 9.83 min; in [18], 10.6 min. In addition, the T1/2 in [20] amounted to 9.15 min; in assay [22], 10.8 min. In addition, the IC50 in assay [2] was 519 µM; in [4] it was 872 µM; in assay [11], 932 µM; in assay [15] it was 839 µM; in assay [16], 816 µM; in [21] it was 874 µM. Also, the Cmax in assay [3] was 4.2 µM; in assay [7], 4.2 µM; in assay [8] it was 4 µM; in assay [9] it was 4.2 µM; in [10], 4.2 µM; in assay [13], 4 µM. Also, the Cmax stood at 4.3 µM in assay [17] and 4.1 µM in assay [19].
Consider `O=c1[nH]cc(F)c(=O)[nH]1` [FLUOROURACIL], for which the IC50 in assay [2] amounted to 104 µM; in assay [4] it was 202 µM; in assay [11], 146 µM; in assay [15], 120 µM; in [16], 112 µM; in assay [21], 136 µM.
As to `S=P1(c2ccccc2)OCC2CCCN21` (stereo not given), the T1/2 in [1] came to 27.3 min; in [5], 29.9 min; in assay [6], 27.8 min; in assay [12], 28.9 min; in assay [14], 27.5 min; in [18], 28.2 min. Moreover, the T1/2 is 28.6 min in [20] and 29.2 min in [22]. Besides, the Cmax is 36.2 µM in assay [3]; 27.1 µM in assay [7]; 27.1 µM in assay [8]; 36.8 µM in assay [9]; 28.2 µM in assay [10]; 26.9 µM in assay [13]. Besides, the figures for the Cmax in assay [17] and in assay [19] were 33.7 µM and 27.1 µM, respectively. For the same compound, the IC50 in [4] came to 503 µM; in [11] it was 636 µM; in assay [15], 984 µM; in assay [16] it was 531 µM; in [21], 920 µM.

The values are drawn from ChEMBL document CHEMBL4665656, “Toxicity, bioactivity, release of HS in vivo and pharmaco-kinetics of HS-donors with thiophosphamide structure” (Eur J Med Chem, 2019).
